ATG4B inhibitor: ATG4B (human) cysteine protease inhibition | Q9Y4P1 | ATG4B cleavage of LC3-PLA2, NBD-HPC fluorescence, 1 h | inhibition, % at 8.33 µM | 0.51% of 340,000 active | AID 504462; in the data active = inhibition above about 40%
Target sequence (Q9Y4P1 whole entry, looked up): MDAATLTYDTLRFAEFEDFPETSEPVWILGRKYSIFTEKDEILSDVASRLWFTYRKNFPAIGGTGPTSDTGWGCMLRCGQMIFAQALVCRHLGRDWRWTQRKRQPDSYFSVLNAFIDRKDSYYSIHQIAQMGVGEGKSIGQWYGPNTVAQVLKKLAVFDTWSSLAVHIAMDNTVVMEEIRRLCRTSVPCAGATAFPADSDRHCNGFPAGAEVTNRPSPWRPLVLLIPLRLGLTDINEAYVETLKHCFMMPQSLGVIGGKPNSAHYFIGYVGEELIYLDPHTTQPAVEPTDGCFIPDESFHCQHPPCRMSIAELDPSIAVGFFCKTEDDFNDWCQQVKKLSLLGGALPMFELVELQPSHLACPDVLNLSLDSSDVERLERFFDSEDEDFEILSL
CendR NRP1 mod: modulators of CendR peptide binding to human neuropilin-1; inhibition, % at 25 µM; 0.85% of 360,000 active; AID 602438; FAM-RPARPAR peptide binding to NRP-1, fluorescence polarization;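 active = inhibition or corrected inhibition above about 18%, plus a signal ratio from 0.5 to 1.5, limit read from the data, passing the limit was not always enough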
Exocytosis inh: blocks lytic granule exocytosis | inhibition, % at 10 µM | AID 651702 | TALL-104 LAMP-1 surface exposure, flow cytometry; cells stimulated with thapsigargin and PMA | 0.66% of 360,000 active;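 active = inhibition above about 55%, limit read from the data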
Arrestin-AP2 inh: inhibitors of human beta-arrestin and AP2 interaction; FITC-arrestin peptide / GST-AP2 beads, flow cytometry; AP2 beta2 appendage carries R879A mutation; 0.31% of 340,000 active; inhibition, % at 10 µM;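 active = inhibition above a set limit, near 3 SD of compounds lacking own fluorescence, cut at about 54% in these data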;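 note: plate controls were DMSO wells for no effect and 5 µM unlabelled arrestin peptide for full effect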
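Measured by: flow cytometry, FL1 (488/535 nm); Material: AP2 appendage R879A on GSH beads; Evaluation: percent response; Timing: pre-incubation 12 min, peptide binding 1 h, room temperature; Also added: 50 nM FITC-arrestin peptide; Medium: PBS with 0.05% Tween 20 and 0.1% BSA.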
ABCB6 inh 2: inhibitors of human ABC transporter ABCB6; Q9NP58; K562-ABCB6 porphyrin accumulation, flow cytometry, 1 h; hits give low values; fluorescence ratio to DMSO, % at 10 µM; 0.19% of 360,000 active; AID 602162;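 active = fluorescence ratio to DMSO below 75%, the collection mean minus 3 SD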;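 note: signal is porphyrin accumulated inside mitochondria; 100% equals median channel fluorescence of DMSO control wells; lower ratio means ABCB6 inhibition with less porphyrin fluorescence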
Myeloid diff MLP: myeloid differentiation induction; ER-HoxA9 myeloid progenitors, lysozyme-GFP differentiation, flow cytometry; calls only at 10 µM; 1% of 360,000 active;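 active = normalized GFP-positive differentiation at or above the plate's own cutoff, the solvent-only control mean plus 3 SD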;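 note: cells exposed to compound for four days before flow analysis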
* hit, by the source's call; i = inactive; u = inconclusive; x = not tested or not shown; + = active, no number. This is a sample that favours compounds with a hit; in the whole collection about 3.3% have one here.

SMILES	ATG4B inhibitor	CendR NRP1 mod	Exocytosis inh	Arrestin-AP2 inh	ABCB6 inh 2	Myeloid diff MLP
O=C1COc2ccc(C(=O)NCc3ccc4c(c3)OCO4)cc2N1	3	0	-4	-6	102	i
Cc1ccc(C2=CSC3=NNC4(CCCCC4)NN23)cc1	-7	1	2	-9	218	+
CCOc1cc(C)c(S(=O)(=O)NC2CC(C)(C)NC(C)(C)C2)cc1C	7	0	-2	23	98	i
COCCOc1ccc(C(F)(F)F)cc1NC(=O)CN1C(=O)NC2(CCCc3ccccc32)C1=O (centres undefined)	0	-20	4	-2	110	i
C=CCN1CC(=O)N2Cc3[nH]c4ccccc4c3C[C@H]2C1=O	-4	-4	-8	-12	140	+
CCOC(=O)C(=NC1CCCCC1)NNc1cccc(C(F)(F)F)c1	15	11	4	29	88	i
CCCN1C(=O)/C(=C2/C=Cc3ccccc3N2CC)SC1=S	-2	6	0	7	127	+
CS(=O)(=O)N1CCN(c2ccc([N+](=O)[O-])c(NCc3ccc(Cl)cc3)c2)CC1	-6	-29	-6	28	95	i
COc1ccccc1-c1csc(C(NC(C)=O)c2ccc(F)c(F)c2)n1 (centres undefined)	x	14	-2	x	97	i
COc1cccc(-c2nn(C)c3sc(C(=O)N4CCN(c5ccccn5)CC4)cc23)c1	-21	-2	9	3	80	+
CC(C)[C@H](NC(=O)c1c(F)cccc1F)C(=O)OCC(=O)NNC(=O)c1ccccc1	x	21*	6	x	96	i
CC(=O)c1ccc(S(=O)(=O)Oc2ccc(-c3ccc(C(=O)O)cc3)cc2)cc1	-11	26*	8	-5	93	i
COc1ccc(CN2C(=NC(=O)C3CC3)SC3CS(=O)(=O)CC32)cc1OC (centres undefined)	-4	5	-6	10	95	+
CCOC(=O)C1Nc2ccccc2C2C(O)C(O)CC12 (centres undefined)	-3	27*	3	11	154	+
CCC(C)(C)C1CCc2nc3ccccc3c(C(=O)OC(C)C(=O)Nc3c(C)n(C)n(-c4ccccc4)c3=O)c2C1 (centres undefined)	-16	-16	15	0	88	+
CCn1c(CO)nc2c1c(=O)[nH]c(=O)n2Cc1ccccc1	2	2	-3	9	98	i
CCC(C)(C)c1ccc(Oc2ccc(N)cc2)cc1	9	44*	0	5	92	i
O=C(CNC(=O)[C@@H]1Cc2ccccc2CN1)Nc1ccc2c(c1)OCCO2	-8	2	2	-7	92	i
CC1CN(C(C)C(=O)NNC(=O)c2ccc(F)cc2)CC(C)O1 (centres undefined)	2	-6	4	15	99	+
O=C(CCCC1=NS(=O)(=O)c2ccccc2N1)Nc1ccccc1	4	4	2	6	98	i
OCC[C@@H]1C[C@H](O)[C@@H](O)[C@@]2(CCCCO2)O1	-2	27*	-10	13	97	i
NS(=O)(=O)c1ccc(N/N=C/c2cn(-c3ccccc3)nc2-c2cccs2)cc1	11	30*	3	-6	98	u
CC(C)N(C(C)C)S(=O)(=O)c1ccc(N2CCc3ccccc3C2)nc1	7	30*	27	24	99	i
Cc1c(C)[n+](=O)c(C)c(C)n1[O-]	3	29*	3	0	98	i
CN1CCN(c2ccc(NS(=O)(=O)c3ccc(Cl)cc3)cn2)CC1	-8	8	2	9	108	+
O=C(Cc1c(F)cccc1Cl)NNC(=O)c1cccs1	0	4	1	8	102	i
Cc1ccc(S(=O)(=O)Cc2cc(F)c([N+](=O)[O-])cc2[N+](=O)[O-])cc1	7	10	72*	8	98	u
COc1ccc(OC(=O)N2C/C(=C/c3ccccc3)C(=O)/C(=C\c3ccccc3)C2)cc1	-2	0	62*	-11	98	x

High-throughput results (PubChem)
